Results taken from ChEMBL document CHEMBL1129389, “Mechanism-based design of parasite-targeted artemisinin derivatives: synthesis and antimalarial activity of benzylamino and alkylamino ether analogues of artemisinin” (J Med Chem, 1996).

What was measured:
Plasmodium falciparum [1] = assay: Antimalarial activity against Plasmodium falciparum HB3; assay type: functional, organism-based
How it was run: (§1)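 Parasites kept in continuous culture in human erythrocytes (2–5%) in RPMI 1640 with 25 mM HEPES, 32 mM NaHCO3 and 10% human serum, gassed 3% O2/4% CO2/93% N2. 48 h assay: 1% initial parasitemia, 5% hematocrit, ethanol stocks (final <1% ethanol); [3H]hypoxanthine added after 24 h at 37 °C, counted after further 24 h. IC50 by probit interpolation; triplicate.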

Plasmodium falciparum [2] = assay: Antimalarial activity against Plasmodium falciparum K1; assay type: functional, organism-based; how it was run: as §1

| Structure (SMILES) | IC50 (Plasmodium falciparum [1]) | IC50 (Plasmodium falciparum [2]) |
| --- | --- | --- |
| C[C@@H]1CCC2[C@@H](C)[C@@H](OCc3ccc(CN4CCCC4)cc3)OC3O[C@@]4(C)CC[C@@H]1[C@]32OO4 (stereo partly specified) | 2.3 nM | 2.3 nM |
| C[C@@H]1CCC2[C@@H](C)[C@@H](OCc3ccc(CN4CCCCC4)cc3)OC3O[C@@]4(C)CC[C@@H]1[C@]32OO4 (stereo partly specified) | 12.2 nM | 9.8 nM |
| C[C@@H]1CCC2[C@@H](C)[C@@H](OCc3ccc(CN4CCOCC4)cc3)OC3O[C@@]4(C)CC[C@@H]1[C@]32OO4 (stereo partly specified) | 50 nM | 35 nM |
| CCN(CC)Cc1ccc(CO[C@H]2OC3O[C@@]4(C)CC[C@H]5[C@H](C)CCC([C@H]2C)[C@@]35OO4)cc1 (stereo partly specified) | 3.1 nM | 1.4 nM |
| CNCCO[C@H]1OC2O[C@@]3(C)CC[C@H]4[C@H](C)CCC([C@H]1C)[C@@]24OO3 (stereo partly specified) | 2.7 nM | 2.4 nM |
| C[C@@H]1CCC2[C@@H](C)[C@@H](OCc3ccc(CO)cc3)OC3O[C@@]4(C)CC[C@@H]1[C@]32OO4 (stereo partly specified) | 4.2 nM | 4.4 nM |
| CCNCCO[C@H]1OC2O[C@@]3(C)CC[C@H]4[C@H](C)CCC([C@H]1C)[C@@]24OO3 (stereo partly specified) | 4.1 nM | 4.1 nM |
| C[C@@H]1CC[C@H]2[C@@H](C)C(=O)O[C@@H]3O[C@@]4(C)CC[C@@H]1[C@]32OO4 [ARTEMISININ] | 7.3 nM | 6.4 nM |
